System: Fibroblast
Test: Multiplex assay against human fibroblast
Type: toxicity, cell-based
Procedure, shortened: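 Cells were classed with CellPathfinder machine-learning gating, first as Hoechst high-intensity objects or normal cells, then (normal cells) as healthy, pyknosed or fragmented nuclei, and finally (pyknosed cells) as mitotic or apoptotic. Staining of live cells at seeding used Hoechst33342, BioTracker Green Microtubule Cytoskeleton Dye, MitoTracker Red and Annexin V Alexa Fluor 680, with imaging on a CQ1 microscope at 37°C and 5% CO2 after compound addition. Tubulin, mitochondrial-mass and membrane-permeability phenotypes are per cents of healthy-nucleus cells.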

[1] = 12 h, 1 µM, compound concentration 1 uM, replicate 1
[2] = 12 h, 1 µM, compound concentration 1 uM, replicate 2
[3] = 12 h, 10 µM, compound concentration 10 uM, replicate 1
[4] = 12 h, 10 µM, compound concentration 10 uM, replicate 2
[5] = 24 h, 1 µM, compound concentration 1 uM, replicate 1
[6] = 24 h, 1 µM, compound concentration 1 uM, replicate 2
[7] = 24 h, 10 µM, compound concentration 10 uM, replicate 1
[8] = 24 h, 10 µM, compound concentration 10 uM, replicate 2

CN(C)CCOc1ccc(-c2nc(-c3ccncc3)c(-c3ccc4c(c3)CC/C4=N\O)[nH]2)cc1 [SB590885]
Population Apoptotic (%) [1]: 86%
Population Fragmented Nuclei (%) [1]: 40%
Population Healthy Nuclei (%) [1]: 29%
Population Hoechst High Intensity Objects (%) [1]: 31%
Population Membrane Permeable-Phenotype (%) [1]: 4%
Population Mitochondria Different-Phenotype (%) [1]: 1%
Population Mitotic Cells (%) [1]: 13%
Population Normal (%) [1]: 68%
Population Pyknosed Nuclei (%) [1]: 30%
Population Tubulin-Different-Phenotype (%) [1]: 12%
Total Cell Count [1]: 562
Population Apoptotic (%) [2]: 87%
Population Fragmented Nuclei (%) [2]: 44%
Population Healthy Nuclei (%) [2]: 3%
Population Hoechst High Intensity Objects (%) [2]: 32%
Population Membrane Permeable-Phenotype (%) [2]: 10%
Population Mitochondria Different-Phenotype (%) [2]: 5%
Population Mitotic Cells (%) [2]: 12%
Population Normal (%) [2]: 67%
Population Pyknosed Nuclei (%) [2]: 52%
Population Tubulin-Different-Phenotype (%) [2]: 42%
Total Cell Count [2]: 833
Population Apoptotic (%) [3]: 84%
Population Fragmented Nuclei (%) [3]: 38%
Population Healthy Nuclei (%) [3]: 48%
Population Hoechst High Intensity Objects (%) [3]: 14%
Population Membrane Permeable-Phenotype (%) [3]: 4%
Population Mitochondria Different-Phenotype (%) [3]: 5%
Population Mitotic Cells (%) [3]: 15%
Population Normal (%) [3]: 85%
Population Pyknosed Nuclei (%) [3]: 12%
Population Tubulin-Different-Phenotype (%) [3]: 13%
Total Cell Count [3]: 245
Population Apoptotic (%) [4]: 100%
Population Fragmented Nuclei (%) [4]: 69%
Population Healthy Nuclei (%) [4]: 28%
Population Hoechst High Intensity Objects (%) [4]: 50%
Population Membrane Permeable-Phenotype (%) [4]: 11%
Population Mitochondria Different-Phenotype (%) [4]: 16%
Population Mitotic Cells (%) [4]: 0%
Population Normal (%) [4]: 49%
Population Pyknosed Nuclei (%) [4]: 1%
Population Tubulin-Different-Phenotype (%) [4]: 22%
Total Cell Count [4]: 128
Population Apoptotic (%) [5]: 88%
Population Fragmented Nuclei (%) [5]: 50%
Population Healthy Nuclei (%) [5]: 40%
Population Hoechst High Intensity Objects (%) [5]: 43%
Population Membrane Permeable-Phenotype (%) [5]: 1%
Population Mitochondria Different-Phenotype (%) [5]: 0%
Population Mitotic Cells (%) [5]: 11%
Population Normal (%) [5]: 56%
Population Pyknosed Nuclei (%) [5]: 8%
Population Tubulin-Different-Phenotype (%) [5]: 5%
Total Cell Count [5]: 552
Population Apoptotic (%) [6]: 90%
Population Fragmented Nuclei (%) [6]: 36%
Population Healthy Nuclei (%) [6]: 3%
Population Hoechst High Intensity Objects (%) [6]: 35%
Population Membrane Permeable-Phenotype (%) [6]: 20%
Population Mitochondria Different-Phenotype (%) [6]: 5%
Population Mitotic Cells (%) [6]: 9%
Population Normal (%) [6]: 64%
Population Pyknosed Nuclei (%) [6]: 59%
Population Tubulin-Different-Phenotype (%) [6]: 25%
Total Cell Count [6]: 821
Population Apoptotic (%) [7]: 67%
Population Fragmented Nuclei (%) [7]: 35%
Population Healthy Nuclei (%) [7]: 51%
Population Hoechst High Intensity Objects (%) [7]: 14%
Population Membrane Permeable-Phenotype (%) [7]: 6%
Population Mitochondria Different-Phenotype (%) [7]: 3%
Population Mitotic Cells (%) [7]: 32%
Population Normal (%) [7]: 85%
Population Pyknosed Nuclei (%) [7]: 13%
Population Tubulin-Different-Phenotype (%) [7]: 9%
Total Cell Count [7]: 299
Population Apoptotic (%) [8]: 100%
Population Fragmented Nuclei (%) [8]: 70%
Population Healthy Nuclei (%) [8]: 28%
Population Hoechst High Intensity Objects (%) [8]: 53%
Population Membrane Permeable-Phenotype (%) [8]: 31%
Population Mitochondria Different-Phenotype (%) [8]: 18%
Population Mitotic Cells (%) [8]: 0%
Population Normal (%) [8]: 46%
Population Pyknosed Nuclei (%) [8]: 1%
Population Tubulin-Different-Phenotype (%) [8]: 37%
Total Cell Count [8]: 122

N#Cc1cnc(Nc2cc(NC[C@H]3CNCCO3)c(C(F)(F)F)cn2)cn1 [SRA-737]
Population Apoptotic (%) [1]: 65%
Population Fragmented Nuclei (%) [1]: 23%
Population Healthy Nuclei (%) [1]: 59%
Population Hoechst High Intensity Objects (%) [1]: 13%
Population Membrane Permeable-Phenotype (%) [1]: 9%
Population Mitochondria Different-Phenotype (%) [1]: 1%
Population Mitotic Cells (%) [1]: 34%
Population Normal (%) [1]: 86%
Population Tubulin-Different-Phenotype (%) [1]: 4%
Total Cell Count [1]: 196
Population Apoptotic (%) [2]: 37%
Population Fragmented Nuclei (%) [2]: 60%
Population Healthy Nuclei (%) [2]: 21%
Population Hoechst High Intensity Objects (%) [2]: 35%
Population Membrane Permeable-Phenotype (%) [2]: 10%
Population Mitochondria Different-Phenotype (%) [2]: 0%
Population Mitotic Cells (%) [2]: 62%
Population Normal (%) [2]: 64%
Population Pyknosed Nuclei (%) [2]: 17%
Population Tubulin-Different-Phenotype (%) [2]: 0%
Total Cell Count [2]: 71
Population Apoptotic (%) [3]: 69%
Population Fragmented Nuclei (%) [3]: 33%
Population Healthy Nuclei (%) [3]: 53%
Population Hoechst High Intensity Objects (%) [3]: 12%
Population Membrane Permeable-Phenotype (%) [3]: 11%
Population Mitochondria Different-Phenotype (%) [3]: 1%
Population Mitotic Cells (%) [3]: 30%
Population Normal (%) [3]: 87%
Population Pyknosed Nuclei (%) [3]: 13%
Population Tubulin-Different-Phenotype (%) [3]: 8%
Total Cell Count [3]: 288
Population Apoptotic (%) [4]: 28%
Population Fragmented Nuclei (%) [4]: 58%
Population Healthy Nuclei (%) [4]: 28%
Population Hoechst High Intensity Objects (%) [4]: 34%
Population Membrane Permeable-Phenotype (%) [4]: 7%
Population Mitochondria Different-Phenotype (%) [4]: 35%
Population Mitotic Cells (%) [4]: 71%
Population Normal (%) [4]: 65%
Population Pyknosed Nuclei (%) [4]: 14%
Population Tubulin-Different-Phenotype (%) [4]: 21%
Total Cell Count [4]: 76
Population Apoptotic (%) [5]: 50%
Population Fragmented Nuclei (%) [5]: 31%
Population Healthy Nuclei (%) [5]: 56%
Population Hoechst High Intensity Objects (%) [5]: 9%
Population Membrane Permeable-Phenotype (%) [5]: 7%
Population Mitochondria Different-Phenotype (%) [5]: 2%
Population Mitotic Cells (%) [5]: 50%
Population Normal (%) [5]: 90%
Population Pyknosed Nuclei (%) [5]: 11%
Population Tubulin-Different-Phenotype (%) [5]: 1%
Total Cell Count [5]: 205
Population Apoptotic (%) [6]: 42%
Population Fragmented Nuclei (%) [6]: 63%
Population Healthy Nuclei (%) [6]: 22%
Population Hoechst High Intensity Objects (%) [6]: 24%
Population Membrane Permeable-Phenotype (%) [6]: 9%
Population Mitochondria Different-Phenotype (%) [6]: 9%
Population Mitotic Cells (%) [6]: 57%
Population Normal (%) [6]: 75%
Population Pyknosed Nuclei (%) [6]: 14%
Population Tubulin-Different-Phenotype (%) [6]: 18%
Total Cell Count [6]: 65
Population Apoptotic (%) [7]: 71%
Population Fragmented Nuclei (%) [7]: 41%
Population Healthy Nuclei (%) [7]: 48%
Population Hoechst High Intensity Objects (%) [7]: 18%
Population Membrane Permeable-Phenotype (%) [7]: 9%
Population Mitochondria Different-Phenotype (%) [7]: 2%
Population Mitotic Cells (%) [7]: 28%
Population Normal (%) [7]: 81%
Population Pyknosed Nuclei (%) [7]: 10%
Population Tubulin-Different-Phenotype (%) [7]: 15%
Total Cell Count [7]: 342
Population Apoptotic (%) [8]: 28%
Population Fragmented Nuclei (%) [8]: 59%
Population Healthy Nuclei (%) [8]: 26%
Population Hoechst High Intensity Objects (%) [8]: 27%
Population Membrane Permeable-Phenotype (%) [8]: 15%
Population Mitochondria Different-Phenotype (%) [8]: 30%
Population Mitotic Cells (%) [8]: 71%
Population Normal (%) [8]: 72%
Population Pyknosed Nuclei (%) [8]: 14%
Population Tubulin-Different-Phenotype (%) [8]: 30%
Total Cell Count [8]: 68

From ChEMBL document CHEMBL4689842, “EUbOPEN Chemogenomics Library wave 1” (2021)
